{"source": "paper PMC3778256", "about": "(Epilepsy research, 2012)", "key": {"human MDR1 (Pgp) [1]": {"biological_target": "T1, human MDR1 (Pgp) (Homo sapiens, UniProt P08183)", "T1 sequence (P08183 whole entry)": "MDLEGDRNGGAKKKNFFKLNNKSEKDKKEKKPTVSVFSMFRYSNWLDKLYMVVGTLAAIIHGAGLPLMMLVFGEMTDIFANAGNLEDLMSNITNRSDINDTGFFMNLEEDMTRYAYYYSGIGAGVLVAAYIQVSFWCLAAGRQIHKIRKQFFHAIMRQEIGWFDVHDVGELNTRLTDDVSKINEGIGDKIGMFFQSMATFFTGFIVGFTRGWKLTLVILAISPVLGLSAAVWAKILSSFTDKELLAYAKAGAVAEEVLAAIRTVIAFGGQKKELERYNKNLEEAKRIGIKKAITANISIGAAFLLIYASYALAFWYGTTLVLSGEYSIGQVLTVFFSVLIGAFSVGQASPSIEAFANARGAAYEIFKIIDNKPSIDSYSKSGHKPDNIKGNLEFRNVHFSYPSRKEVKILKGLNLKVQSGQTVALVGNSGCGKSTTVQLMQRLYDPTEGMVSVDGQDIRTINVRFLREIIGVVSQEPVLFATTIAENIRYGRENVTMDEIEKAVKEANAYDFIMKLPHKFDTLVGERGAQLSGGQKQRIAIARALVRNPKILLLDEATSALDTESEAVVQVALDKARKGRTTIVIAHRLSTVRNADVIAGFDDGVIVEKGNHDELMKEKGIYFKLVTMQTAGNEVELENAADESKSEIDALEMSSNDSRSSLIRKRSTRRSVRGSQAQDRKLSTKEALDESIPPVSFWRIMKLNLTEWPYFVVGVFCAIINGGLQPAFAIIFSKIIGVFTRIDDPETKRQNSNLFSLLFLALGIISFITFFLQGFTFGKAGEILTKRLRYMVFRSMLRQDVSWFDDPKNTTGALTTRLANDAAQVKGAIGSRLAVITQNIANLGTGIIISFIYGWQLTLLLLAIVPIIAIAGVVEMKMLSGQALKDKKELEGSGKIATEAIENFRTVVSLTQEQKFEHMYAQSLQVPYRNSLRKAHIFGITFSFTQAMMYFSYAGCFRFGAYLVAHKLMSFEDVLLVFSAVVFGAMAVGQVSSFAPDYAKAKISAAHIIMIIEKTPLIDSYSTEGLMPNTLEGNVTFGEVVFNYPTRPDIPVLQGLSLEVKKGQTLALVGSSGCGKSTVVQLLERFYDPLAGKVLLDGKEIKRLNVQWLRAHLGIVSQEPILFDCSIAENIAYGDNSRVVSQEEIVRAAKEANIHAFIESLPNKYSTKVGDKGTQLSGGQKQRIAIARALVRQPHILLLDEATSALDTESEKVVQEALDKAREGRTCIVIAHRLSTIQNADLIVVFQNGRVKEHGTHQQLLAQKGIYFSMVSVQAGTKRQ", "details": "tariquidar 0.5 μM; ref Luna-Tortós et al. 2008; cited from earlier work"}, "[2]": {"tested_on": "P-glycoprotein (Pgp) at the blood-brain barrier", "details": "naïve rats, 15 mg/kg; ref Kuntner et al. 2010; cited from earlier work"}, "[3]": {"experiment": "Plasma protein binding by ultrafiltration", "type": "in vitro ADME", "details": "rat plasma, n = 3"}, "[4]": {"experiment": "Radio-HPLC analysis of radiolabelled metabolites in rat plasma and brain", "details": "40 min after injection"}, "[5]": {"tested_on": "multidrug resistance proteins (MRPs) at the murine BBB", "details": "wild-type mice, MK571 20 mg/kg iv 30 min before scan"}, "[6]": {"biological_target": "multidrug resistance proteins (MRPs) at the murine BBB (Mus musculus, UniProt O35379)", "sequence (O35379 whole entry)": "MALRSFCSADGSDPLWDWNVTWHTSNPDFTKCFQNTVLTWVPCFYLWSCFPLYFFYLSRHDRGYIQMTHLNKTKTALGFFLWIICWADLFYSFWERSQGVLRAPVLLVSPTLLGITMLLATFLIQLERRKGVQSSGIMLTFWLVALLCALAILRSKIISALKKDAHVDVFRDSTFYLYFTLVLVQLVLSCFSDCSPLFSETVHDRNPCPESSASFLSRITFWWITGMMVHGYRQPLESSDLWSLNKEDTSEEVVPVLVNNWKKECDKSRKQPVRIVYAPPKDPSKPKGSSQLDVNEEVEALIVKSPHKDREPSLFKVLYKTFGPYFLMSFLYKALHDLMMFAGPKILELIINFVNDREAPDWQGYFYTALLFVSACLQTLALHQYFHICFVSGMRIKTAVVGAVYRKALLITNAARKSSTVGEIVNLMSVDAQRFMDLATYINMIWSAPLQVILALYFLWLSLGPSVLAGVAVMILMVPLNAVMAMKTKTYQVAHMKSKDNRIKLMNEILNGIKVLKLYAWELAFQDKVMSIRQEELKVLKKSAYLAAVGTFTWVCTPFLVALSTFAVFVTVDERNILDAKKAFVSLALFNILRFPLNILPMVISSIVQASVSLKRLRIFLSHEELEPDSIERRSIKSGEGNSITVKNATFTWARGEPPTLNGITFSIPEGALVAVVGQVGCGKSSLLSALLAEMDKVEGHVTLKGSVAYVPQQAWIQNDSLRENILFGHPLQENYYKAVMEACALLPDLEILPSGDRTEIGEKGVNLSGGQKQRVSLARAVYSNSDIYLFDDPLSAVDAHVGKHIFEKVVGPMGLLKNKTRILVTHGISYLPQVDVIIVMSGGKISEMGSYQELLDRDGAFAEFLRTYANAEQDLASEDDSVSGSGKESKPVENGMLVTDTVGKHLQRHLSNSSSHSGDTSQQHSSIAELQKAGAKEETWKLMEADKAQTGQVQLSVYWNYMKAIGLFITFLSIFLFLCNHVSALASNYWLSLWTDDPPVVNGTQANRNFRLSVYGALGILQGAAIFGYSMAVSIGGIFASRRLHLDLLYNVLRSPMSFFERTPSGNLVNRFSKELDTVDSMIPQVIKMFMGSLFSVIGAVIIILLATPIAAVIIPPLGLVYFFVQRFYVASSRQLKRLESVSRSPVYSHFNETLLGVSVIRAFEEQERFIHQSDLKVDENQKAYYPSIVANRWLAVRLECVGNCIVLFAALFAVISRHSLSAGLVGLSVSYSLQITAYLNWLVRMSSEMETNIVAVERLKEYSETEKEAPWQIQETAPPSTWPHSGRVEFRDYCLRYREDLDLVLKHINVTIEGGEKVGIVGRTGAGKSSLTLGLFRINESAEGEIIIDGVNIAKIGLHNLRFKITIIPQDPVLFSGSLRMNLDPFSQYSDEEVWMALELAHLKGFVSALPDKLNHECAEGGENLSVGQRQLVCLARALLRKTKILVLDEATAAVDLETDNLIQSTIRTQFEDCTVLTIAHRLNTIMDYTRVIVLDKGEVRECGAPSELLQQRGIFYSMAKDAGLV", "details": "single 60-min PET scans, n = 4 each"}, "[7]": {"tested_on": "P-glycoprotein (Pgp) at the blood-brain barrier", "experiment": "Paired small-animal PET scans in rats before and after tariquidar"}, "[8]": {"tested_on": "P-glycoprotein (Pgp) at the blood-brain barrier"}, "human MDR1 (Pgp) [9]": {"biological_target": "T1, human MDR1 (Pgp)", "experiment": "Concentration equilibrium transport assay in LLC-MDR1 cells", "type": "cell-based", "details": "50 μM both chambers, 6 h, with/without tariquidar 0.5 μM"}, "human MRP1": {"biological_target": "human MRP1 (Homo sapiens, UniProt P33527)", "sequence (P33527 whole entry)": "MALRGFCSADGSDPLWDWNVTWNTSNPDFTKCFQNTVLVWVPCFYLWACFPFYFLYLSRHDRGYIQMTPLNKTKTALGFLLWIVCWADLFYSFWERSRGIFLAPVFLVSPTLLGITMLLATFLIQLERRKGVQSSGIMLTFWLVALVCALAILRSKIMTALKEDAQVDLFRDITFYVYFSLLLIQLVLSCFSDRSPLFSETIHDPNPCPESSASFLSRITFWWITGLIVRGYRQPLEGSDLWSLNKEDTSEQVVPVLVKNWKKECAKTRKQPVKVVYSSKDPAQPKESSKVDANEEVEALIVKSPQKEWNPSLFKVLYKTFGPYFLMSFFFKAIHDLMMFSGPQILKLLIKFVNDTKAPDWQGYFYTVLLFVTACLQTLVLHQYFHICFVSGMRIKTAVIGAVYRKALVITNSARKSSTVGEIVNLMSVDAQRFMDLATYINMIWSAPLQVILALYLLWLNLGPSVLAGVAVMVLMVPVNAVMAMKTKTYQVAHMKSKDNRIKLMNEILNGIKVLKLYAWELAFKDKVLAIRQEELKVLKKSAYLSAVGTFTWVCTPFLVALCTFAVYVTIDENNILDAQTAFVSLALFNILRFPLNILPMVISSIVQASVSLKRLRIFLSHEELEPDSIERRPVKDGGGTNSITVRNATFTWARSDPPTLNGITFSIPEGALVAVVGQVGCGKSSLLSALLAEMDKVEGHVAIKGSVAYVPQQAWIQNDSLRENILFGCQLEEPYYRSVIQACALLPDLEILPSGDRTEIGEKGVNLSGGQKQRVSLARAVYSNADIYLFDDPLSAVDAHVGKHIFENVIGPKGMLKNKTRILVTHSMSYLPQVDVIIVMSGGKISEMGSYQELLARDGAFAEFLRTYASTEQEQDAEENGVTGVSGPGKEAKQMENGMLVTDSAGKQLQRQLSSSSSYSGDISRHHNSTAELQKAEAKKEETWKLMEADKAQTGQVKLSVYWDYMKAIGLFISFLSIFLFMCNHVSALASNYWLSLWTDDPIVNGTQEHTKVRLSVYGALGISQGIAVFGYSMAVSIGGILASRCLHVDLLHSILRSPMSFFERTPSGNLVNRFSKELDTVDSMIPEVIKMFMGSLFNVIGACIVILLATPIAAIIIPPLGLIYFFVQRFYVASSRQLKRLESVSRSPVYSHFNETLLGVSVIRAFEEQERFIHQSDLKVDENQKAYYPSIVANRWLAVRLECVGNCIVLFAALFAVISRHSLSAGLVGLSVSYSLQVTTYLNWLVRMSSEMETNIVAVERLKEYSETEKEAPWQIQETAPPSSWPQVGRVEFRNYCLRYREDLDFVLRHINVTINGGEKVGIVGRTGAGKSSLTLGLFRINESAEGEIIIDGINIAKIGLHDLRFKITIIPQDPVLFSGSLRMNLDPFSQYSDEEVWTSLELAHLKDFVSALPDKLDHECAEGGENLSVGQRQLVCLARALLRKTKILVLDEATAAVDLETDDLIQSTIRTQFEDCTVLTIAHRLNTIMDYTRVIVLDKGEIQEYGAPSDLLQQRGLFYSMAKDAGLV", "experiment": "Concentration equilibrium transport assay in LLC-MRP1 cells", "type": "cell-based", "details": "50 μM both chambers, 6 h, with/without MK571 50 μM", "in_short": "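LLC-PK1 transfected with MRP1, ≤13 passages, seeded at 0.3 × 10^6 cells/cm2 on polyester filters; assayed 5–7 days post-confluence in Opti-MEM after 1 h pre-incubation ± MK571 50 µM. Test compound 50 µM in both chambers; both sampled at 60, 120, 240, 360 min; 37°C, 5% CO2, 50 rpm; triplicate. Integrity: TEER, [14C]mannitol; calcein-AM 1 µM positive control.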"}, "murine Mdr1a (Pgp)": {"biological_target": "murine Mdr1a (Pgp) (Mus musculus, UniProt P21447)", "experiment": "Concentration equilibrium transport assay in LLC-Mdr1a cells", "type": "cell-based", "details": "50 μM both chambers, 6 h, with/without tariquidar 0.5 μM"}}, "data": [{"smiles": "CCC1(c2ccccc2)C(=O)NC(=O)NC1=O", "note": "[phenobarbital]", "values": [{"measurement": "inhibition of MDR1 transport by tariquidar", "setting": "human MDR1 (Pgp) [1]", "result": 54, "unit": "%"}]}, {"smiles": "COc1cc2c(cc1OC)CN(CCc1ccc(NC(=O)c3cc(OC)c(OC)cc3NC(=O)c3cnc4ccccc4c3)cc1)CC2", "note": "[tariquidar]", "values": [{"measurement": "inhibition of Pgp at the BBB", "setting": "[2]", "result": "completely inhibit Pgp"}]}, {"smiles": "CCC1(c2ccccc2)C(=O)NC(=O)N([11CH3])C1=O", "note": "(centres unmarked) [[^11C]mephobarbital]", "values": [{"measurement": "fraction unbound in plasma", "setting": "[3]", "result": "0.21±0.05"}, {"measurement": "total activity in brain in the form of unchanged parent", "setting": "[4]; rat brain tissue extracts, n = 5", "result": "96±6", "unit": "%"}, {"measurement": "total activity in plasma as unchanged parent", "setting": "[4]; rat plasma", "result": "> 85", "unit": "%"}, {"measurement": "Brain uptake, untreated versus MK571 pretreated mice", "setting": "[5]", "result": "did neither differ"}, {"measurement": "Brain uptake, wild-type versus Mrp1(-/-) mice", "setting": "[6]", "result": "did neither differ"}, {"measurement": "Peak brain activity uptake (SUV)", "setting": "[7]; scan 1 (before tariquidar), about 1 min after iv injection, n = 3", "result": "3.1±0.2", "unit": "SUV"}, {"measurement": "brain-to-blood AUC0-60 ratio", "setting": "[7]; scan 1 (before tariquidar), n = 3", "result": "2.0±0.5"}, {"measurement": "brain-to-blood AUC0-60 ratio in scan 1 as compared to (R)-[11C]verapamil", "setting": "[7]; scan 1, Supplementary Fig. S1", "result": "two times higher"}, {"measurement": "brain-to-blood AUC0-60 ratio", "setting": "[7]; scan 2 (after tariquidar 15 mg/kg iv), n = 3", "result": "2.4±0.3"}, {"measurement": "Blood activity concentrations (SUV), comparison of groups and scans", "setting": "[8]; 25 and 60 min, wild-type and Mdr1a/b(-/-) mice, scan 1 and 2, three comparisons excepted (p < 0.05)", "result": "similar"}, {"measurement": "Brain AUC0-60, wild-type versus Mdr1a/b(-/-) mice", "setting": "[8]; scan 1 and scan 2, respectively, n = 3 each", "result": "not significantly different"}, {"measurement": "Brain AUC0-60, scan 2 relative to scan 1", "setting": "[8]; wild-type mice, tariquidar 15 mg/kg, p = 0.013", "result": "significantly decreased"}]}, {"smiles": "CCC1(c2ccccc2)C(=O)NC(=O)N(C)C1=O", "note": "(centres unmarked) [mephobarbital, methylphenobarbital]", "values": [{"measurement": "basolateral-to-apical transport by human MDR1", "setting": "human MDR1 (Pgp) [9]", "result": "lack of active transport"}, {"measurement": "basolateral-to-apical transport by human MRP1", "setting": "human MRP1", "result": "lack of active transport"}, {"measurement": "basolateral-to-apical transport by murine Mdr1a", "setting": "murine Mdr1a (Pgp)", "result": "lack of active transport"}]}]}
